The results in this text go back to ChEMBL document CHEMBL3739273, “Synthesis, biological activity evaluation and molecular docking studies of novel coumarin substituted thiazolyl-3-aryl-pyrazole-4-carbaldehydes” (Bioorg Med Chem Lett, 2015).

Experiment [1] has as its system HeLa. Put plainly: Anticancer activity against human HeLa cells assessed as cell viability after 48 hrs by MTT assay. The class given is functional, cell-based. The procedure, abridged:
(§1)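 MTT cytotoxicity assay in human DU-145 prostate, MCF-7 breast and HeLa cervical cancer cell lines. Doxorubicin was the reference drug.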

Experiment [2] has as its system Staphylococcus aureus. Put plainly: Bactericidal activity against methicillin-resistant Staphylococcus aureus NCTC 13616 after 24 hrs. The class given is functional. Particulars: for MBC: NCTC 13616, 24 h, read-out: MBC99.9. The procedure, abridged:
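MBC determined by a standard MBC protocol run alongside the MIC determination. Gentamycin sulfate and ampicillin served as reference drugs.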

For experiment [3], the system named is Klebsiella pneumoniae. Put plainly: Antibacterial activity against Klebsiella pneumoniae ATCC 43816 after 24 hrs by microtiter plate method. The class given is functional. An outline of the steps:
(§2)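 Test concentrations reported in µg/mL. Gentamycin sulfate and ampicillin were the reference drugs.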

For experiment [4], the system named is Escherichia coli. The experiment can be described thus: Bactericidal activity against Escherichia coli ATCC 8739 after 24 hrs. Particulars: for MBC: ATCC 8739, 24 h, read-out: MBC99.9. The format is functional. The procedure, abridged:
(§3)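 MBC determined by a standard MBC protocol alongside the MIC, with values in µg/mL. Gentamycin sulfate and ampicillin were the references.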

The test system of experiment [5] is Staphylococcus aureus. The experiment can be described thus: Antibacterial activity against methicillin-resistant Staphylococcus aureus NCTC 13616 after 24 hrs by microtiter plate method. The format is functional.
For experiment [6], the target named is T1, Cytochrome P450 2A6 (Homo sapiens, UniProt P11509).
T1 sequence (P11509 whole entry): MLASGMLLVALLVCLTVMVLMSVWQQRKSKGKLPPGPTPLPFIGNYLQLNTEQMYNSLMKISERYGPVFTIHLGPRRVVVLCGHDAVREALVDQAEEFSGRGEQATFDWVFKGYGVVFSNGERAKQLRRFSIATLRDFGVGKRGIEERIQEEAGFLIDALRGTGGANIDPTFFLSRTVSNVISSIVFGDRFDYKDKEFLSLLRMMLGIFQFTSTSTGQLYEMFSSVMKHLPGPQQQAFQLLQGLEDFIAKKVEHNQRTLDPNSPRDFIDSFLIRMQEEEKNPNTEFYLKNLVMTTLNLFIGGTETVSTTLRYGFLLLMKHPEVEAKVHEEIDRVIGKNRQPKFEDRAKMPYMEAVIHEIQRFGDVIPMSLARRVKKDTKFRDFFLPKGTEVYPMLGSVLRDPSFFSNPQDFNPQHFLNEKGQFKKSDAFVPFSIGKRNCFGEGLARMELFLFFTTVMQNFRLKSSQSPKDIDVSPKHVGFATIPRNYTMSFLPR
The experiment can be described thus: Inhibition of human microsomal CYP2A6. The class given is ADME.

Experiment [7] concerns Bacillus cereus. The experiment can be described thus: Bactericidal activity against Bacillus cereus ATCC 14579 after 24 hrs. Particulars: for MBC: ATCC 14579, 24 h, read-out: MBC99.9. The class given is functional. The procedure, abridged:
as §3

Experiment [8] has as its system Bacillus cereus. The experiment can be described thus: Antibacterial activity against Bacillus cereus ATCC 14579 after 24 hrs by microtiter plate method. The class given is functional. The procedure, abridged: as §2
Experiment [9] in a line: Anticancer activity against human DU145 cells assessed as cell viability after 48 hrs by MTT assay. The format is functional, cell-based. Particulars: DU-145, 48 h. An outline of the steps: as §1
Experiment [10] concerns Bacillus spizizenii. The experiment can be described thus: Antibacterial activity against Bacillus subtilis ATCC 6633 after 24 hrs by microtiter plate method. The class given is functional. The procedure, abridged:
as §2

The subject of experiment [11] is Proteus vulgaris. The experiment can be described thus: Bactericidal activity against Proteus vulgaris ATCC 13315 after 24 hrs. The format is functional. Particulars: for MBC: ATCC 13315, 24 h, read-out: MBC99.9. The procedure, abridged:
as §3

For experiment [12], the system named is Proteus vulgaris. Put plainly: Antibacterial activity against Proteus vulgaris ATCC 13315 after 24 hrs by microtiter plate method. The format is functional. The procedure, abridged:
as §2

The test system of experiment [13] is MCF7. The experiment can be described thus: Anticancer activity against human MCF7 cells assessed as cell viability after 48 hrs by MTT assay. Particulars: MCF7, 48 h. The class given is functional, cell-based. The procedure, abridged: as §1
Experiment [14] deals with Klebsiella pneumoniae. The experiment can be described thus: Bactericidal activity against Klebsiella pneumoniae ATCC 43816 after 24 hrs. The format is functional. Particulars: for MBC: ATCC 43816, 24 h, read-out: MBC99.9. The procedure, abridged: as §3
In experiment [15] the test system is Bacillus spizizenii. The experiment can be described thus: Bactericidal activity against Bacillus subtilis ATCC 6633 after 24 hrs. The class given is functional. Particulars: for MBC: ATCC 6633, 24 h, read-out: MBC99.9. An outline of the steps: as §3
Experiment [16] has as its system Escherichia coli. Put plainly: Antibacterial activity against Escherichia coli ATCC 8739 after 24 hrs by microtiter plate method. The format is functional. The procedure, abridged:
as §2

The test system of experiment [17] is Staphylococcus aureus. Put plainly: Antibacterial activity against methicillin-resistant Staphylococcus aureus NCTC 13616 assessed as growth inhibition at 100 ug/ml after 24 hrs by agar well diffusion method. The class given is functional, organism-based. An outline of the steps: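 Agar well diffusion assay with compounds applied to wells at several concentrations, including the 100 level reported here. The zone of inhibition was measured in mm. Gentamycin sulfate was the standard drug.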

Experiment [18] relates to Escherichia coli. The experiment can be described thus: Antibacterial activity against Escherichia coli ATCC 8739 assessed as growth inhibition at 100 ug/ml after 24 hrs by agar well diffusion method. The class given is functional. The procedure, abridged: (§4)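 Agar well diffusion. Compounds were tested at 10, 20, 100, 200 and 300 µg/mL, and the zone of inhibition was measured in mm. Gentamycin sulfate was the reference drug.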

The test system of experiment [19] is Klebsiella pneumoniae. Put plainly: Antibacterial activity against Klebsiella pneumoniae ATCC 43816 assessed as growth inhibition at 100 ug/ml after 24 hrs by agar well diffusion method. The class given is functional. An outline of the steps: as §4
Experiment [20] deals with Bacillus spizizenii. The experiment can be described thus: Antibacterial activity against Bacillus subtilis ATCC 6633 assessed as growth inhibition at 100 ug/ml after 24 hrs by agar well diffusion method. The class given is functional, organism-based. The procedure, abridged:
as §4

The test system of experiment [21] is Bacillus cereus. The experiment can be described thus: Antibacterial activity against Bacillus cereus ATCC 14579 assessed as growth inhibition at 100 ug/ml after 24 hrs by agar well diffusion method. The class given is functional. An outline of the steps: as §4
Experiment [22] relates to Proteus vulgaris. Put plainly: Antibacterial activity against Proteus vulgaris ATCC 13315 assessed as growth inhibition at 100 ug/ml after 24 hrs by agar well diffusion method. The class given is functional. The procedure, abridged: as §4

Converted amounts (≈) assume the structure as drawn. The source made the active and inactive calls. No cut-off for these calls is given here. Bounds are passed on as bounds.

In the case of `O=Cc1cn(-c2nc(-c3cc4cc(Cl)ccc4oc3=O)cs2)nc1-c1ccccc1`, the IC50 was 12.8 µM in experiment [1], > 100 µM in experiment [9] and > 100 µM in experiment [13]. Further, the MBC came out at 300 µg/mL (≈ 691 µM) in experiment [2]; 265 µg/mL (≈ 611 µM) in [4]; 275 µg/mL (≈ 634 µM) in experiment [7]; 260 µg/mL (≈ 599 µM) in experiment [11]; 190 µg/mL (≈ 438 µM) in [14]; 190 µg/mL (≈ 438 µM) in [15]. Also, the minimum inhibitory concentration (MIC) in experiment [3] (ATCC 43816, 24 h) came out at 129 µg/mL (≈ 297 µM); in [5] (NCTC 13616, 24 h), 150 µg/mL (≈ 346 µM); in [8] (ATCC 14579, 24 h), 139 µg/mL (≈ 319 µM); in [10] (ATCC 6633, 24 h) it was 130 µg/mL (≈ 298 µM); in [12] (ATCC 13315, 24 h), 130 µg/mL (≈ 300 µM); in experiment [16] (ATCC 8739, 24 h), 135 µg/mL (≈ 310 µM). This compound registered an inhibitory constant (Ki) in [6] of 0.00258 µM. The “growth inhibition (GI)” value in experiment [17] is “inactive”.
Turning to `Cc1ccc(-c2nn(-c3nc(-c4cc5ccccc5oc4=O)cs3)cc2C=O)cc1`, the IC50 in experiment [1] was determined as 37.4 µM; in [9], 50.2 µM; in [13] it was 69.5 µM. The MBC in [2] amounted to 300 µg/mL (≈ 726 µM); in experiment [4], 260 µg/mL (≈ 629 µM); in [7] it was 270 µg/mL (≈ 653 µM); in [11], 300 µg/mL (≈ 726 µM); in [14] it was 300 µg/mL (≈ 726 µM); in experiment [15], 300 µg/mL (≈ 726 µM). Besides, the minimal inhibitory concentration (MIC) in experiment [3] (ATCC 43816, 24 h) stood at 150 µg/mL (≈ 363 µM); in experiment [5] (NCTC 13616, 24 h) it was 150 µg/mL (≈ 363 µM); in [8] (ATCC 14579, 24 h), 135 µg/mL (≈ 327 µM); in experiment [10] (ATCC 6633, 24 h), 150 µg/mL (≈ 363 µM); in [12] (ATCC 13315, 24 h), 150 µg/mL (≈ 363 µM); in [16] (ATCC 8739, 24 h), 132 µg/mL (≈ 320 µM). The Ki in experiment [6] was 0.011 µM. For the same compound, the “growth inhibition (GI)” value in experiment [17] was “inactive”.
For the compound `O=Cc1cn(-c2nc(-c3cc4cc(Cl)cc(Cl)c4oc3=O)cs2)nc1-c1ccccc1`, the “growth inhibition (GI)” value in [18], in experiment [19], in experiment [20], in experiment [21], in experiment [22] and in experiment [17] was “Active” each time. The IC50 in experiment [1] was determined as 13.8 µM; in experiment [9], 41.1 µM; in [13], 76.3 µM. For the same compound, the MBC in experiment [2] was found to be 175 µg/mL (≈ 374 µM); in experiment [4], 240 µg/mL (≈ 512 µM); in experiment [7] it was 175 µg/mL (≈ 374 µM); in [11], 260 µg/mL (≈ 555 µM); in experiment [14] it was 175 µg/mL (≈ 374 µM); in [15], 250 µg/mL (≈ 534 µM). The MIC in experiment [3] (ATCC 43816, 24 h) was determined as 118 µg/mL (≈ 252 µM); in experiment [5] (NCTC 13616, 24 h) it was 115 µg/mL (≈ 246 µM); in [8] (ATCC 14579, 24 h), 117 µg/mL (≈ 250 µM); in [10] (ATCC 6633, 24 h), 123 µg/mL (≈ 263 µM); in experiment [12] (ATCC 13315, 24 h), 132 µg/mL (≈ 281 µM); in experiment [16] (ATCC 8739, 24 h), 120 µg/mL (≈ 255 µM). In experiment [6], this compound gave a Ki of 0.00307 µM.
For `CC1(C)S[C@@H]2[C@H](NC(=O)[C@H](N)c3ccccc3)C(=O)N2[C@H]1C(=O)O` [AMPICILLIN], the MBC was found to be 6 µg/mL (≈ 17.2 µM) in experiment [2], 18 µg/mL (≈ 51.5 µM) in experiment [4], 8 µg/mL (≈ 22.9 µM) in experiment [7] and 10 µg/mL (≈ 28.6 µM) in experiment [15]. Moreover, the MIC is 4 µg/mL (≈ 11.4 µM) in experiment [5] (NCTC 13616, 24 h); 4 µg/mL (≈ 11.4 µM) in [8] (ATCC 14579, 24 h); 5 µg/mL (≈ 14.3 µM) in experiment [10] (ATCC 6633, 24 h); 10 µg/mL (≈ 28.6 µM) in [16] (ATCC 8739, 24 h).
Consider GENTAMICIN, for which the MBC99.9 in experiment [2] stood at 50 µg/mL; in experiment [4], 8 µg/mL; in [7], 22 µg/mL; in experiment [11], 8 µg/mL; in experiment [14], 16 µg/mL; in experiment [15], 80 µg/mL. Moreover, the MIC in experiment [3] was determined as 4 µg/mL; in experiment [5], 22 µg/mL; in experiment [8], 10 µg/mL; in [10], 45 µg/mL; in experiment [12] it was 4 µg/mL; in experiment [16] it was 2 µg/mL.
